The nature of test [1]: Inhibition of HCV NS3 protease by FRET assay. More on the design: species or system Hepacivirus hominis. The gist of the method:
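Buffer was 50 mM HEPES pH 7.5, 10 mM DTT, 40% glycerol, 0.1% n-octyl-β-D-glucoside and 3.3% DMSO. Reaction was started with FRET substrate Ac-DED(Edans)EEAbu[COO]ASK(Dabcyl)-NH2. Ki was obtained by non-linear regression.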

In a further test the test system is Hepatitis C virus. The test can be described thus: Antiviral activity against HCV 1B […] by firefly luciferase reporter gene assay. Type of test: functional, organism-based, Hepacivirus hominis. The settings on record: genotype 1b, Huh-7. For orientation: Reporter assays use an easily measured gene product as a stand-in for the process of interest.

Test [2] addresses NS3 protease (Hepatitis C virus subtype 1b, UniProt Q0ZMF1, A156T). As to the kind of experiment: Inhibition of HCV NS3 protease A156T mutant by FRET assay. Set-up: species or system Hepacivirus hominis. The gist of the method: (§1)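 Buffer was 50 mM HEPES pH 7.5, 10 mM DTT, 40% glycerol, 0.1% n-octyl-β-D-glucoside and 3.3% DMSO. Reaction started with the FRET substrate Ac-DED(Edans)EEAbu[COO]ASK(Dabcyl)-NH2. Ki derived by non-linear regression.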

The target of test [3] is NS3 protease (Hepacivirus C, UniProt C1KIQ2, D168V). As to the kind of experiment: Inhibition of HCV NS3 protease D168V mutant by FRET assay. Set-up: species or system Hepacivirus hominis. The gist of the method:
as §1

Some results are limits rather than exact numbers.

As a reminder, the Ki is a measure of affinity in units of concentration, obtained from inhibition or displacement. The low end stands for a stronger hold on the target, the high end for a looser hold on the target. With `C=CCC1(S(=O)(=O)NC(=O)[C@H](CCC)NC(=O)[C@@H](NC(=O)[C@@H](NC(=O)OC(C)(C)C)C(C)(C)C)c2ccc(Oc3cc(-c4ccccc4)nc4cc(OC)ccc34)c(C=C)c2)CC1`, affinity in test [1] was put at a Ki of 330 nM. This counts as sub-micromolar.
The EC50 is the concentration at which the effect is half-maximal. A low value points to an effect from little substance. In test [1], `COc1ccc2c(O[C@@H]3C[C@H]4C(=O)N[C@]5(C(=O)O)C[C@H]5/C=C\CCCCC[C@H](NC(=O)OC5CCCC5)C(=O)N4C3)cc(-c3csc(NC(C)C)n3)nc2c1` [CILUPREVIR] displayed a Ki of 0.3 nM. Also, the EC50 in the test on Hepatitis C virus was found to be 4 nM.
`CCC[C@H](NC(=O)[C@@H]1[C@H]2CCC[C@H]2CN1C(=O)[C@@H](NC(=O)[C@@H](NC(=O)c1cnccn1)C1CCCCC1)C(C)(C)C)C(=O)C(=O)NC1CC1` [TELAPREVIR] registered a Ki in test [1] of 40 nM.
`C=CCc1ccccc1S(=O)(=O)NC(=O)[C@H](CCC)NC(=O)[C@H](NC(=O)[C@@H](NC(=O)OC(C)(C)C)C(C)(C)C)c1ccc(Oc2cc(-c3ccccc3)nc3cc(OC)ccc23)c(C=C)c1` displayed a Ki in test [1] of 35 nM. In addition, the EC50 with Hepatitis C virus was 3000 nM.
Take `CCC[C@H](NC(=O)[C@@H](NC(=O)[C@@H](NC(=O)OC(C)(C)C)C(C)(C)C)c1ccc(Oc2cc(-c3ccccc3)nc3cc(OC)ccc23)cc1)C(=O)NS(=O)(=O)c1ccccc1`: the Ki in test [1] was 230 nM.
On the same count and under the same terms, to `C=Cc1cc([C@@H](NC(=O)[C@@H](NC(=O)OC(C)(C)C)C(C)(C)C)C(=O)N[C@@H](CCC)C(=O)NS(=O)(=O)c2ccccc2)ccc1Oc1cc(-c2ccccc2)nc2cc(OC)ccc12` belongs 130 nM.
As to `C=CCCCS(=O)(=O)NC(=O)[C@H](CCC)NC(=O)[C@@H](NC(=O)[C@@H](NC(=O)OC(C)(C)C)C(C)(C)C)c1ccc(Oc2cc(-c3ccccc3)nc3cc(OC)ccc23)c(C=C)c1`, the results for the inhibition constant (Ki) (in test [1]; at NS3 protease [2]; on NS3 protease [3]) were 63 nM, 180 nM and 140 nM, respectively. Besides, the half-maximal effective concentration (EC50) with Hepatitis C virus was more than 10000 nM.
Take `C=Cc1cc([C@@H](NC(=O)[C@@H](NC(=O)OC(C)(C)C)C(C)(C)C)C(=O)N[C@@H](CCC)C(=O)NS(=O)(=O)c2ccccc2C=C)ccc1Oc1cc(-c2ccccc2)nc2cc(OC)ccc12`: the Ki in test [1] amounted to 47 nM; on NS3 protease [2] it was 180 nM; at NS3 protease [3], 230 nM. Also, a half-maximal effect in the test on Hepatitis C virus (EC50) was put at 5400 nM.
Consider `CC[C@@H]1C[C@]1(NC(=O)[C@@H]1C[C@@H]2CN1C(=O)[C@H](C(C)(C)C)NC(=O)OCC(C)(C)CCCCc1cccc3c1CN(C3)C(=O)O2)C(=O)NS(=O)(=O)C1CC1` [VANIPREVIR], for which the affinity in test [1] corresponds to a Ki of 0.06 nM. Further, the EC50 in the test on Hepatitis C virus was 5 nM.
In test [1], `CC(C)(C)NC(=O)N[C@H](C(=O)N1C[C@H]2[C@@H]([C@H]1C(=O)NC(CC1CCC1)C(=O)C(N)=O)C2(C)C)C(C)(C)C` (some centres not stated) [BOCEPREVIR] came in with a Ki of 14 nM. This counts as double-digit nanomolar.
With `C=CCCCCS(=O)(=O)NC(=O)[C@H](CCC)NC(=O)[C@H](NC(=O)[C@@H](NC(=O)OC(C)(C)C)C(C)(C)C)c1ccc(Oc2cc(-c3ccccc3)nc3cc(OC)ccc23)c(C=C)c1`, the Ki is 100 nM in test [1], 270 nM at NS3 protease [2] and 530 nM on NS3 protease [3]. This compound also came in with an EC50 with Hepatitis C virus of 4700 nM.
The compound `COc1ccc2c(O[C@@H]3C[C@H]4C(=O)N[C@]5(C(=O)NS(=O)(=O)C6CC6)C[C@H]5/C=C\CCCCN(C)C(=O)[C@@H]4C3)cc(-c3nc(C(C)C)cs3)nc2c1C` [SIMEPREVIR] displayed a Ki in test [1] of 0.36 nM.
Consider `C=CCCCS(=O)(=O)NC(=O)[C@H](CCC)NC(=O)[C@H](NC(=O)[C@@H](NC(=O)OC(C)(C)C)C(C)(C)C)c1ccc(Oc2cc(-c3ccccc3)nc3cc(OC)ccc23)c(C=C)c1`, for which the Ki in test [1] is 48 nM; at NS3 protease [2], 86 nM; on NS3 protease [3] it was 380 nM. Also, the EC50 with Hepatitis C virus amounted to 8900 nM.
On the same counts, the results for `C=Cc1cc([C@H](NC(=O)[C@@H](NC(=O)OC(C)(C)C)C(C)(C)C)C(=O)N[C@@H](CCC)C(=O)NS(=O)(=O)c2ccccc2C=C)ccc1Oc1cc(-c2ccccc2)nc2cc(OC)ccc12` are 120 nM, 250 nM, 450 nM and more than 10000 nM.
`C=Cc1cc([C@H](NC(=O)[C@@H](NC(=O)OC(C)(C)C)C(C)(C)C)C(=O)N[C@@H](CCC)C(=O)NS(=O)(=O)c2ccccc2)ccc1Oc1cc(-c2ccccc2)nc2cc(OC)ccc12` returned a Ki in test [1] of 290 nM.
As for `C=CCc1ccccc1S(=O)(=O)NC(=O)[C@H](CCC)NC(=O)[C@@H](NC(=O)[C@@H](NC(=O)OC(C)(C)C)C(C)(C)C)c1ccc(Oc2cc(-c3ccccc3)nc3cc(OC)ccc23)c(C=C)c1`, in test [1], the Ki is 140 nM. The same compound yielded an EC50 with Hepatitis C virus of more than 10000 nM.
In the test with Hepatitis C virus, `CC(C)(C)OC(=O)N[C@H]1CCCCC/C=C\C2C[C@@]2(C(=O)NS(=O)(=O)C2CC2)NC(=O)[C@@H]2C[C@@H](OC(=O)N3Cc4cccc(F)c4C3)CN2C1=O` (single isomer, unassigned) [DANOPREVIR] gave an EC50 of 2.1 nM.
Regarding `C=CCCCCS(=O)(=O)NC(=O)[C@H](CCC)NC(=O)[C@@H](NC(=O)[C@@H](NC(=O)OC(C)(C)C)C(C)(C)C)c1ccc(Oc2cc(-c3ccccc3)nc3cc(OC)ccc23)c(C=C)c1`, the Ki in test [1] turned out to be 120 nM; on NS3 protease [2], 380 nM; on NS3 protease [3], 390 nM. The same compound showed an EC50 with Hepatitis C virus of more than 10000 nM.
Take `C=CCC1(S(=O)(=O)NC(=O)[C@H](CCC)NC(=O)[C@H](NC(=O)[C@@H](NC(=O)OC(C)(C)C)C(C)(C)C)c2ccc(Oc3cc(-c4ccccc4)nc4cc(OC)ccc34)c(C=C)c2)CC1`: the Ki in test [1] was 190 nM. That is a sub-micromolar value.
On the same count and under the same terms, to `C=CCCCS(=O)(=O)NC(=O)[C@H](CCC)NC(=O)[C@@H]1C[C@@H](Oc2cc(-c3ccccc3)nc3cc(OC)ccc23)CN1C(=O)[C@@H](NC(=O)OC(C)(C)C)C(C)(C)C` belongs 300 nM.

Values taken from ChEMBL document CHEMBL1177656, “Improved P2 phenylglycine-based hepatitis C virus NS3 protease inhibitors with alkenylic prime-side substituents” (Bioorg Med Chem, 2010).
